One may read the EC50 as the midpoint of the concentration-response curve. Low values mean higher potency in that assay, high ones lower potency in that assay.

From ChEMBL document CHEMBL1121513, “Separation of potent central and renal dopamine agonist activity in substituted 6-chloro-2,3,4,5-tetrahydro-7,8-dihydroxy-1-phenyl-1H-3-benzazepines” (J Med Chem, 1980) come the findings set out here.

Experiment [1] relates to Canis familiaris. Briefly: Effective Dose (ED15) required to decrease renal vascular resistance by 15% in anesthetized dogs administered intravenously; d = increase in renal resistance were seen. The settings on record: Canis lupus familiaris. It counts as functional, organism-based. In short, it runs like this: (§1)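 Anesthetized dogs were surgically prepared for electromagnetic measurement of renal and iliac artery blood flow, carotid blood pressure, and ECG-triggered cardiometer heart rate. Drug was infused into an antecubital vein at cumulative, usually threefold increasing doses, 5 min per level. Renal vascular resistance was calculated as mean arterial pressure divided by mean blood flow, with a […] change needed for significance.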

The species named for experiment [2] is Rattus norvegicus. Briefly: Central dopaminergic activity was determined by testing compound for dopamine agonist activity mediated by adenylase cyclase in rat. It counts as functional, organism-based.
In experiment [3] the test system is Rattus norvegicus. Briefly: Central dopaminergic activity was determined by testing compound for its ability to produce contralateral rotation in lesioned rat after ip administration. The format is functional.
In experiment [4] the test system is Canis familiaris. Briefly: Effective Dose (ED15) required to decrease renal vascular resistance by 15% in anesthetized dogs administered intravenously. It counts as functional. The settings on record: Canis lupus familiaris, iv. The method, boiled down: as §1
The subject of experiment [5] is Rattus norvegicus. The experiment in a line: Central dopaminergic activity was determined by testing compound for its ability to produce contralateral rotation in lesioned rat after intracerebrally administration. It counts as functional.
The species entered for experiment [6] is Canis familiaris. The experiment in a line: Potency was expressed as the average maximum cumulative dose required to decrease renal vascular resistance by 15%. The format is functional, Canis lupus familiaris. In short, it runs like this: as §1
Experiment [7] in a line: Renal vasodilator activity was measured between ED20, measure of mean arterial blood pressure (MABP) test, and ED15 RVR. The format is functional. The method, boiled down: (§2)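 In anesthetized dogs with electromagnetic renal and iliac blood-flow probes, carotid pressure and ECG-triggered heart rate, drug was given as cumulative iv infusions rising about threefold every 5 min. Resistance was pressure divided by flow. Each ratio divides the dose giving a 30% IVR change, a 20% MABP rise or a 20% HR change by the RVR ED15.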

Experiment [8] can be described thus: Renal vasodilator activity was measured between ED30, measure in iliac vascular resistance (IVR) test, and ED15 RVR. It counts as functional. In short, it runs like this: as §2
The nature of experiment [9]: Renal vasodilator activity was measured between ED20, heart rate (HR) test, and ED15 RVR. It counts as functional. The method, boiled down:
as §2

For the compound `Oc1ccc(C2CNCCc3cc(O)c(O)cc32)cc1` (configuration not stated), the ED15 entry in [1] is on record as “Significant increases”. In addition, a half-maximal response in experiment [2] (EC50) required 500 nM.
In the case of `Oc1cc2c(c(Cl)c1O)CCNCC2c1ccccc1` (configuration not stated), the results for the RD500 in experiment [3] and in [5] were 300 µg/kg and 0.22 µg/rat, respectively. This compound also displayed an ED15 in experiment [4] of 3.5 µg/kg. In experiment [6], this compound returned an Average max of 39%.
For the compound `NCCc1ccc(O)c(O)c1` [DOPAMINE], the Selectivity ratio was 113 in [7], 56 in experiment [8] and 141 in [9]. In [4], this compound returned an ED15 of 2.7 µg/kg. A half-maximal response in [2] (EC50) required 3500 nM. This compound also yielded an Average max in experiment [6] of 36%.
`Oc1ccc(C2CNCCc3c2cc(O)c(O)c3Cl)cc1` (configuration not stated) [FENOLDOPAM]: the RD500 came out at 10000 µg/kg in experiment [3] and 0.5 µg/rat in experiment [5]. Besides, the Selectivity ratio in experiment [7] was greater than 6072; in experiment [8] it was greater than 6070; in [9] it was greater than 6072. Also, the ED15 in experiment [4] worked out at 0.3 µg/kg. Besides, the midpoint of the response in experiment [2], the EC50, lay at 18 nM. Also, in [6], the Average max came out at 59%.
Take `Oc1cc2c(cc1O)C(c1ccccc1)CNCC2` (configuration not stated) [SKF-38393]: the values for the RD500 in [3] and in experiment [5] were 700 µg/kg and 0.18 µg/rat, respectively. For the same compound, the Selectivity ratio in [7] turned out to be 10; in experiment [8], 15. The ED15 in experiment [4] turned out to be 31 µg/kg. This compound also had an EC50 in experiment [2] of 80 nM. In addition, the Average max in experiment [6] came out at 19%.
